Experimental data: ChEMBL document CHEMBL2331437, “Meroterpenoid pigments from the basidiomycete Albatrellus ovinus” (J Nat Prod, 2013)

Experiments:
Format in all cases: functional, cell-based
[1] = system: HL-60; experiment: Cytotoxicity against human HL60 cells after 48 hrs by MTT assay; settings: HL-60, 48 h
Summary of the method: (§1)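 Cells grown in RPMI-1640 or DMEM with 10% FBS, 37 °C, 5% CO2. Seeded at 1 × 10^5 cells/mL; adherent lines allowed 12 h to attach, suspension cells seeded just before dosing. Compounds at various concentrations in triplicate, 48 h. MTT (100 μg per well) 4 h at 37 °C, SDS lysis, OD 595 nm; IC50 by Reed and Muench method.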

[2] = system: A549; experiment: Cytotoxicity against human A549 cells after 48 hrs by MTT assay; settings: A549, 48 h; summary of the method: as §1
[3] = Cytotoxicity against human […] cells after 48 hrs by MTT assay; summary of the method: as §1
[4] = system: MCF7; experiment: Cytotoxicity against human MCF7 cells after 48 hrs by MTT assay; settings: MCF7, 48 h; summary of the method: as §1

Compound | IC50 [1] [µM] | IC50 [2] [µM] | IC50 [3] [µM] | IC50 [4] [µM]
COc1cc(C)c(O)c2c1C=C[C@@](C)(CC/C=C(\C)CCC=C(C)C)O2 [ALBATRELIN B] | > 40 | > 40 | > 40 | > 40
CC(C)=CCC/C(C)=C/CC/C(C)=C/CC1=C(O)C(=O)C(C)=C(c2c(O)cc(O)c(C/C=C(\C)CC/C=C(\C)CCC=C(C)C)c2C)C1=O [ALBATRELIN E] | > 40 | > 40 | > 40 | > 40
CC(C)=CCC/C(C)=C/CC[C@]1(C)C=Cc2c(C)cc(O)cc2O1 [ALBATRELIN C] | > 40 | > 40 | > 40 | > 40
CC(C)=CCC/C(C)=C/CC/C(C)=C/CC12C(=O)C=C(C)C(=O)C1(O)Oc1c3c(c(O)c(C)c12)O[C@](C)(CC/C=C(\C)CCC=C(C)C)C=C3 (stereo partly drawn) [ALBATRELIN F] | > 40 | > 40 | > 40 | > 40
CC(C)=CCC/C(C)=C/CC[C@]1(C)C=Cc2c(O)cc(C)cc2O1 [CONFLUENTIN] | 15.1 | 18.5 | 17.1 | 23
COC(=O)c1c(O)cc(O)c(C/C=C(\C)CC/C=C(\C)CCC=C(C)C)c1C [ALBATRELIN A] | > 40 | > 40 | > 40 | > 40
CC(C)=CCC/C(C)=C/CC/C(C)=C/Cc1c(O)cc(C)c2c1oc1c3c(c(O)c(C)c12)O[C@](C)(CC/C=C(\C)CCC=C(C)C)C=C3 [ALBATRELIN D] | > 40 | > 40 | > 40 | > 40
